Data reported in ChEMBL document CHEMBL5038583, “Highly Potent and Selective Butyrylcholinesterase Inhibitors for Cognitive Improvement and Neuroprotection” (J Med Chem, 2021).
Active and inactive are the calls of the source. No cut-off for these calls is given here.

Legend:
[1] = Ratio of Cmax in brain to plasma of ICR mouse at 10 mg/kg, po measured upto 240 mins; type: ADME, organism-based
Outline: (§1)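 ICR mice given 10 mg/kg orally in 5% DMSO/40% PEG400/55% saline (1 mg/mL). Blood (retro-orbital) and brain collected at 30, 60, 120 and 240 min. Brain homogenized in 2 volumes PBS, extracted with ethyl acetate, dried and reconstituted in mobile phase. Plasma processed as in the rat study; LC/MS/MS. Brain/plasma ratios from exposures, AUC(B) vs AUC(P).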

[2] = Ratio of AUC in brain to plasma of ICR mouse at 10 mg/kg, po measured upto 240 mins; type: ADME, organism-based; settings: read-out: Ratio AUC; outline: as §1
[3] = target: Cholinesterase (Homo sapiens, UniProt P06276); experiment: Inhibition of human serum BChE using butyrylthiocholine iodide as substrate preincubated for 20 mins followed by substrate addition and measured after 2 mins by DTNB-reagent based Ellman's method
Sequence of Cholinesterase (P06276 whole entry): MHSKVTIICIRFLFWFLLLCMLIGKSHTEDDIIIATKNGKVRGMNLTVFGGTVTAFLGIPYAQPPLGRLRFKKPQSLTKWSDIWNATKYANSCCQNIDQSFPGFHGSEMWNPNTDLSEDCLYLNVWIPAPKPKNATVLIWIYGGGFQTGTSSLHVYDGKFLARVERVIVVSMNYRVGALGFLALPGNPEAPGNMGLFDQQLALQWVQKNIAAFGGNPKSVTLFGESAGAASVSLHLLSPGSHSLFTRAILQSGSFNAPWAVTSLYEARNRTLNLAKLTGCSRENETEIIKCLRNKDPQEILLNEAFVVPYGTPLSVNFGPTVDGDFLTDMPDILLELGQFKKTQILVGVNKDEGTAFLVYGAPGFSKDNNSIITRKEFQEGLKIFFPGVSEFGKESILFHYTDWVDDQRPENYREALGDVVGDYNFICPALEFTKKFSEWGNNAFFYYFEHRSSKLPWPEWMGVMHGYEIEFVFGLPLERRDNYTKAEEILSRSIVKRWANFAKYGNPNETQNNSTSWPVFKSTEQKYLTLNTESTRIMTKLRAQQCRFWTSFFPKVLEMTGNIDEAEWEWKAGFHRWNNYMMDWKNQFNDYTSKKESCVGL
Outline: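 hBChE at 0.015 units/mL with DTNB in phosphate buffer pH 8.0, preincubated 20 min at room temperature with at least six concentrations (10⁻⁴−10⁻⁹). Butyrylthiocholine iodide (0.075 M solution) added; A412 read after 2 min at 25 °C. IC50 from % activity vs log concentration; triplicates in at least three runs.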

[4] = Acute toxicity in ICR mouse assessed as abnormal behaviour at 1 g/kg, ig administered […]; settings: in vivo, po, 1000 mg/kg
Outline: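 Single dose of 1 g/kg given intragastrically on day 1 to overnight-fasted mice (15−18 g), suspended in 5% DMSO, 40% PEG 400, 55% saline. Male and female groups (n = 9), with vehicle controls. Death, daily behaviour and body mass followed over the next 2 weeks.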

[5] = Hepatotoxicity in ICR mouse assessed as change in alanine aminotransferase activity at 1 g/kg, ig administered daily for 14 days measured upto 36 hrs post-administration; type: toxicity; settings: in vivo, po, 1000 mg/kg, 336 h, time 14 day
Outline: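 Heparinized serum from ICR mice taken at 8, 22 and 36 h after oral compound or saline control; AST and ALT activities measured.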

[6] = Hepatotoxicity in ICR mouse assessed as morphological changes in liver at 1 g/kg, ig administered daily for 14 days analysed after 22 hrs post-administration by hematoxylin and eosin staining based analysis; type: toxicity, tissue-based; settings: in vivo, po, 1000 mg/kg, 336 h, time 14 day
Outline: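 Liver from male mice taken 22 h after compound or vehicle; hematoxylin−eosin staining, viewed at ×100.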

[7] = AUC (0 to t) in overnight fasted Sprague-Dawley rat at 10 mg/kg, po measured upto 1440 mins by LC/MS/MS analysis; type: ADME, organism-based; design: route oral, dose 10 mg/kg, time <=1440; settings: in vivo
Outline: (§2)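 Male SD rats (180−220 g), n = 8 per route, fasted overnight with water available. Single 10 mg/kg dose p.o. or i.v. in DMSO/PEG400/saline (10:80:10). Retro-orbital blood taken into heparinized tubes at 1–1440 min. Plasma precipitated with methanol containing theophylline internal standard, then LC/MS/MS against a blank-plasma standard curve. Parameters from noncompartmental extravascular analysis; mean ± SD.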

[8] = AUC (0 to infinity) in overnight fasted Sprague-Dawley rat at 10 mg/kg, iv measured upto 1440 mins by LC/MS/MS analysis; type: ADME, organism-based; design: route intravenous, dose 10 mg/kg, time <=1440; settings: in vivo, 24 h; outline: as §2
[9] = MRT (0 to infinity) in overnight fasted Sprague-Dawley rat at 10 mg/kg, po measured upto 1440 mins by LC/MS/MS analysis; type: ADME, organism-based; settings: in vivo; outline: as §2
[10] = Cmax in overnight fasted Sprague-Dawley rat at 10 mg/kg, iv measured upto 1440 mins by LC/MS/MS analysis; type: ADME, organism-based; design: route intravenous, dose 10 mg/kg, time <=1440; settings: in vivo, 24 h; outline: as §2
[11] = Effective permeability of the compound in pH 7.4 PBS/EtOH (70:30) at 100 ug/ml incubated for 18 hrs by PAMPA-BBB assay; type: ADME; settings: dose 100 µg/ml, read-out: Peff
Outline: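 PAMPA-BBB with porcine brain lipid in dodecane (20 mg/mL) on PVDF filter. Donor holds compound at 100 μg/mL final (from 5 mg/mL DMSO stock) in PBS pH 7.4/EtOH 70:30; acceptor holds the same buffer. Incubated 18 h at 25 °C; donor and acceptor concentrations by UV at five wavelengths. Four wells, at least three runs, nine permeability standards; mean ± SD.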

[12] = system: SH-SY5Y; experiment: Neuroprotective activity against amyloid beta (1 to 42)-induced cytotoxicity in human SH-SY5Y cells at 2.5 uM pretreated for 2 hrs followed by amyloid beta (1 to 42) stimulation and measured after 24 hrs by MTT assay; type: functional, cell-based; settings: time 26.0 hrs
Outline: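 SH-SY5Y cells seeded at 5000 per well and grown 24 h. Pretreated 2 h with compound (2.5 or 10 μM, diluted in DMEM from 10⁻¹ M DMSO stock), then H₂O₂ 200 μM, glutamate 20 mM or aggregated Aβ1-42 15 μM for 24 h. MTT added for 4 h, formazan dissolved in DMSO, absorbance read at 492 nm. Viability relative to untreated control; mean ± SEM, n = 3.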

[13] = Ratio of drug concentration in brain to plasma of ICR mouse at 10 mg/kg, po measured after 2 hrs; type: ADME, organism-based; outline: as §1
[14] = system: Mus musculus; experiment: Antialzheimer activity in ICR mouse assessed as reduction in scopolamine-induced cognitive impairment at 30 mg/kg, ig administered for 10 consecutive days by Morris water maze test; type: functional, organism-based; settings: time 10.0 day
Outline: (§3)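 Male ICR mice (8−10 weeks, 18−20 g), n = 8 per group. Compound at 15 or 30 mg/kg intragastric in DMSO/saline (10:90), given 30 min before scopolamine 3 mg/kg i.p., for 10 consecutive days; tacrine 15 mg/kg as reference. Morris water maze: 5 days of training, probe trial on day 6 with platform removed. Escape latency and trajectory recorded; mean ± SD.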

[15] = system: Mus musculus; experiment: Anti-alzheimer activity in scopolamine-induced ICR mouse model of cognitive impairment assessed as simplification of trajectories at 30 mg/kg, ig administered for 10 consecutive days by Morris water maze test; type: functional, organism-based; outline: as §3
[16] = system: Mus musculus; experiment: Anti-alzheimer activity in amyloid beta(1 to 42)-induced ICR mouse model of cognitive impairment assessed as reduction in escape latency time at 15 mg/kg, ig administered at days 2 to 14 by Morris water maze test; type: functional
Outline: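 Mouse model by icv oligomerized Aβ1-42 (10 μg/mouse, aggregated 24 h at 37 °C in saline) on day 1; 15 mg/kg ig on days 2−14, n = 8. Morris water maze training on days 9−13, probe trial day 14, escape latency and track recorded. Mean SD.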

[17] = system: Plasma; experiment: Increase in ghrelin levels in ICR mouse plasma assessed as inhibition of BChE; type: functional, cell-free
[18] = Metabolic stability in human liver microsomes assessed as half life at 1 uM measured upto 45 mins in presence of NADPH by LC/MS/MS analysis; type: ADME, Microsome
Outline: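 Human liver microsomes 0.5 mg/mL, compound 1 μM final, NADPH 2 mM, at 37 °C. Reactions stopped at 0, 5, 15, 30 and 45 min with acetonitrile containing imipramine internal standard. LC/MS/MS quantitation relative to 0 min; initial rates used for t1/2 and intrinsic clearance; ketanserin as assay control. Mean of two independent experiments.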

Nc1nonc1-c1nc2ccccc2n1CC(=O)Nc1cnc2ccccc2c1
Kp at 4 h [1]: 0.24 | Kp at 4 h [2]: 0.36 | IC50 [3]: 16 nM | Activity [4]: Non-Toxic | Activity [5]: Non-Toxic | Activity [6]: Non-Toxic | AUC(0-t) at 24 h [7]: 628 ng·h/mL | AUC [8]: 1092.11 ng·h/mL | MRT inf [9]: 11.6 h | Cmax [10]: 488.33 ng/mL | Papp at 18 h, 100 ug/ml [11]: 4.45 ×10⁻⁶ cm/s | Activity [12]: Active | Kp at 2 h [13]: 2.43 | Activity [14]: Active | Activity [15]: Active | Time [16]: 13.83 s | Activity [17]: Active | half-life at 1 µM [18]: 2.65 h
